From PubChem BioAssay
Rows were chosen to be rich in hits. Some 0.4% of all compounds tested hit in one or more screens of this group.
PDI inh = inhibitors of human PDI, primary screen, biochemical, turbidity, single point, plate reader; inhibition, % at 10 µM; Protein disulfide-isomerase (Homo sapiens), P07237; 0.052% of 350,000 active; PDI insulin aggregation turbidity, A650, 90 min; AID 588391, 2011;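 active = mean inhibition across replicates of 30% or more, whatever share of single replicates reach that level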
ERp5 inh = inhibitors of ERp5-driven insulin aggregation, primary screen, biochemical, turbidity, absorbance 650 nm, single point | AID 651711, 2012 | Protein disulfide-isomerase A6 (Homo sapiens), Q15084 | inhibition, % at 9.99 µM | 90 min | 0.05% of 350,000 active;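 active = mean replicate inhibition above about 25%, with every replicate also reaching it, limit read from the data, passing the limit was not always enough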
Target sequence (Q15084 whole entry, looked up): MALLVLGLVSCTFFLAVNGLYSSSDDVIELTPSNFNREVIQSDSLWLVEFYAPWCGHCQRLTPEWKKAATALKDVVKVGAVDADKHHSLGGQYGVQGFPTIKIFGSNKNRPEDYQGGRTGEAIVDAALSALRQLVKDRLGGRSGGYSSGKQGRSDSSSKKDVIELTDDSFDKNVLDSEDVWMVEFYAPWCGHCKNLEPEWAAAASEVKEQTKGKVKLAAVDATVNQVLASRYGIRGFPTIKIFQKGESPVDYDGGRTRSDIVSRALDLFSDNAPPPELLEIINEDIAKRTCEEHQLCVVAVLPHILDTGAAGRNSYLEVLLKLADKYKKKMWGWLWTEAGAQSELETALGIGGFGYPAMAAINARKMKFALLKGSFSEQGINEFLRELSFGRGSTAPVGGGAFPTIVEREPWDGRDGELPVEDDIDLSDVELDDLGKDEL
Tb MetRS inh = T. brucei MetRS inhibitors, primary screen, biochemical, luminescence | methionyl-tRNA synthetase (Trypanosoma brucei brucei) | purified T. brucei MetRS, ATP depletion, Kinase-Glo luminescence | inhibition, % at 11.9 µM | 0.4% of 360,000 active | AID 624268, 2012;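 active = inhibition above a per-plate cutoff of the control wells' mean inhibition plus 3 SD, cut at about 5.5% in these data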;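 note: 0% = DMSO wells median and 100% = median of wells with control inhibitor compound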
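Material: parasite MetRS enzyme / Replication: singlicate, one well per compound / Signal: luminescence of leftover ATP / Schedule: 2 h aminoacylation at 25 °C after 15 min preincubation / Medium: HEPES-MgCl2-KCl buffer plus DTT, spermine, BSA, pyrophosphatase / Doses: 11.9 µM single point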
Tb MetRS conf = T. brucei MetRS inhibitors, confirmation, biochemical, luminescence; shares compounds with Tb MetRS inh; T. brucei MetRS enzyme, luminescence (ATP depletion); inhibition, % at 11.9 µM; 93% of 1,400 active; AID 624412, 2012; in the data active = inhibition above about 7%
Jurkat cytotox = Jurkat T cell cytotoxicity, cytotoxicity control for T. brucei MetRS inhibitor project, luminescence, high throughput; shares compounds with Tb MetRS inh; AID 624413, 2012; 12% of 1,400 active; Jurkat cells viability, ATP luminescence; inhibition, % at 8.3 µM; in the data active = inhibition above about 15%;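 note: 0% = vehicle and 100% = reference inhibitor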
Tb MetRS inh FP = T. brucei MetRS inhibitors, orthogonal assay for T. brucei MetRS inhibitor project, biochemical, fluorescence polarization | shares compounds with Tb MetRS inh | purified T. brucei MetRS | inhibition, % at 11.9 µM | 44% of 1,400 active; in the data active = inhibition above about 17%;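 note: 0% = vehicle wells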
* = called active by the depositor; x = no result given.

SMILES	PDI inh	ERp5 inh	Tb MetRS inh	Tb MetRS conf	Jurkat cytotox	Tb MetRS inh FP
O=C(NCc1nc2ccccc2[nH]1)C1=C[C@H](c2ccc3c(c2)OCO3)C[C@H](OCCCCO)O1	-8.5	0.6	69.4*	88.7*	-2.7	76.1*
C/C(CC(=O)Nc1cccc(Br)c1)=N\NC(=O)c1ccc(O)cc1O	9.9	-2.1	27.0*	98.4*	1.3	80.2*
Cc1ccc(CN=C2Nc3ccccc3CS2)cc1	-7.0	x	18.5*	31.6*	2.5	8.2
CC(C)NC(=O)Nc1ccc2c(c1)CC(=O)N([C@@H](C)CO)C[C@H](C)[C@@H](CN(C)Cc1ccc(C(=O)O)cc1)O2	x	-4.3	x	x	x	x
COc1cc(/C=N/Nc2nc3ccccc3[nH]2)ccc1O	4.1	20.8	7.9*	14.7*	14.6	31.6*
C[C@H](CO)N1C[C@H](C)[C@@H](CN(C)C(=O)Nc2ccc(C(F)(F)F)cc2)Oc2ccc(NC(=O)Nc3ccccc3)cc2C1=O	-4.7	2.6	6.1*	18.3*	6.8	13.4
CC1CCC/C(=C\c2ccc(O)cc2)C1=O (configuration not stated)	2.0	3.3	0.0	x	x	x
C=CCNc1ncnc2c1[nH]c1ccc(C)cc12	-10.1	3.5	11.0*	22.3*	14.0	12.4
COc1ccc(S(=O)(=O)NC(=O)C2(C)CCN2C(=O)C2CC2)cc1 (configuration not stated)	7.0	1.4	10.5*	5.8*	-3.8	-5.1
CN(C)CC(=O)N[C@@H]1CC[C@@H](CCNC(=O)C2CC2)O[C@H]1CO	x	2.2	x	x	x	x
C[C@H]1CN([C@@H](C)CO)C(=O)c2cccc(NS(=O)(=O)c3cccs3)c2O[C@H]1CN(C)C(=O)Nc1ccc2c(c1)OCO2	x	-3.1	x	x	x	x
C[C@H](CO)N1C[C@H](C)[C@@H](CN(C)S(=O)(=O)c2ccc(Cl)cc2)Oc2ccc(NC(=O)C3CCCCC3)cc2CC1=O	x	3.3	x	x	x	x
COc1cccc(CN(C)[C@H]2C[C@H]3c4[nH]c5ccccc5c4CCN3C[C@H]2[C@H](C)O)c1OC	x	1.0	x	x	x	x
C[C@H](CO)N1C[C@H](C)[C@@H](CN(C)Cc2ccc(Oc3ccccc3)cc2)Oc2ccc(NC(=O)Nc3ccccc3)cc2CC1=O	x	-2.6	x	x	x	x
CO[C@@H]1CN(C)C(=O)c2ccc(NS(C)(=O)=O)cc2OC[C@H](C)N(CC2CCCCC2)C[C@H]1C	x	5.8	x	x	x	x
CN(C)C(=O)[C@H]1[C@H](CO)[C@H]2Cn3c(ccc(C4=CCCCC4)c3=O)[C@@H]1N2Cc1ccccc1F	x	5.1	x	x	x	x
O=C(NCc1ccncc1)C1CCN(S(=O)(=O)c2cccc(C(F)(F)F)c2)CC1	10.2	-6.7	1.1	x	x	x
Cc1ccc(C2=NN(S(=O)(=O)c3ccccc3)C(c3ccco3)C2)cc1 (configuration not stated)	0.5	3.1	-0.4	x	x	x
COCCNC(=O)[C@H]1[C@H](CO)[C@H]2Cn3c(ccc(-c4ccccc4)c3=O)[C@@H]1N2C(=O)NC(C)C	x	7.3	x	x	x	x
OCCNc1nc(Nc2cccc(O)c2)nc2ccccc12	-3.8	1.0	17.5*	43.5*	1.8	14.2
O=C1CCCN1CCCNc1ncnc2c1[nH]c1ccc(Cl)cc12	1.5	3.7	62.3*	70.5*	4.5	50.6*
CCCCCOc1ccc(Br)cc1CSC(=N)N	-7.5	6.6	1.6	x	x	x
O=C(Cc1nc2ccccc2[nH]c1=O)c1ccccc1	3.0	1.2	-0.7	x	x	x
c1ccc(N/N=C(\Cc2nc3ccccc3[nH]2)c2ccccc2)cc1	1.2	2.1	3.1	x	x	x
Cc1cc2c(c(=O)n1Cc1ccccn1)C(C(C)C)C(C#N)=C(N)O2 (configuration not stated)	-21.1	x	-0.6	x	x	x
CC=Cc1ccc2n(c1=O)C[C@@H]1[C@@H](CO)[C@H](C(=O)N[C@@H](C)c3ccccc3)[C@H]2N1Cc1cccnc1 (mixture of isomers)	x	3.3	x	x	x	x
CC(C)(C)OC(=O)N1CCC[C@H]1C(=O)N1CCC[C@H]1C(=O)NCc1ccc(F)cc1F	x	-4.4	0.0	x	x	x
Clc1ccc(Cl)c(OCCCCN2CCNCC2)c1	4.2	-5.0	0.1	x	x	x
CN(C)C(=O)C[C@H]1C[C@@H]2c3cc(NS(C)(=O)=O)ccc3O[C@@H]2[C@@H](CO)O1	x	-0.9	x	x	x	x
Cc1ccc(S(=O)(=O)Nc2ccc3c(c2)CC(=O)N([C@H](C)CO)C[C@H](C)[C@H](CN(C)CC2CCCCC2)O3)cc1	x	-4.1	x	x	x	x
